Converted amounts (≈) assume the structure as drawn. The source made the active and inactive calls. The calls are words filed in the database; no cut-off is given here.
How the values were obtained:
[1] = Inhibition of Erk phosphorylation in human HT-29 cells; type: cell-based
Method in brief: (§1)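 Values are means of two experiments, IC50 in nM.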

HT-29 = assay: Antiproliferative activity against human HT-29 cells; type: functional, cell-based; method in brief: as §1
[2] = biological target: Dual specificity mitogen-activated protein kinase kinase; MEK1/2 (Homo sapiens, UniProt P36507+Q02750); assay: Inhibition of human MEK using fluorescein-labelled Erk-tide as substrate after 20 mins by IMAP assay; method in brief: as §1
[3] = Aqueous solubility of the compound at pH 7.4; type: physicochemical
[4] = Intrinsic clearance in rat hepatocytes assessed per 10^6 cells; type: ADME, cell-based, Hepatocyte; details: read-out: CLH
[5] = Cmax in mouse at 10 mg/kg, po; type: ADME, organism-based; design: dose 10 mg/kg, route oral; details: in vivo
Method in brief: (§2)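 Female nude mice, single oral dose 10 mg/kg; plasma drug levels measured over time; Cmax and AUClast derived.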

[6] = AUC (0 to last) in mouse at 10 mg/kg, po; type: ADME, organism-based; design: time 0 - last, dose 10 mg/kg, route oral; details: plasma; method in brief: as §2
Mus musculus [7] = assay: Inhibition of Erk phosphorylation in PMA-stimulated whole blood in nude mouse bearing human HT-29 cells at 50 mg/kg, po after 1 hr; type: functional, organism-based; design: dose 50 mg/kg
Method in brief: (§3)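 Nude mice bearing HT-29 tumours, dosed p.o. with vehicle (0 h) or 50 mg/kg compound; pERK measured in PMA-stimulated whole blood at 1, 6 and 18 h post dose. Plasma drug by LC–MS/MS; significance versus vehicle by one-way ANOVA with Bonferroni post test.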

Mus musculus [8] = assay: Inhibition of Erk phosphorylation in PMA-stimulated whole blood in nude mouse bearing human HT-29 cells at 50 mg/kg, po after 6 hrs; type: functional, organism-based; design: dose 50 mg/kg; method in brief: as §3
Mus musculus [9] = assay: Inhibition of Erk phosphorylation in PMA-stimulated whole blood in nude mouse bearing human HT-29 cells at 50 mg/kg, po after 18 hrs relative to control; type: functional; details: HT-29, Blood; method in brief: as §3
Mus musculus [10] = assay: Inhibition of Erk phosphorylation in human HT-29 cells xenografted in nude mouse at 50 mg/kg, po after 18 hrs

Row | Compound | IC50 [1] | IC50 (HT-29) | IC50 [2] | also measured
1 | CC1(C)CNC(=O)c2sc(Nc3ccc(I)cc3F)nc2C1 | 1540 nM | 8870 nM | 946 nM | 
2 | CC(C)(N)CNC(=O)c1c(Nc2ccc(I)cc2Cl)sc2c1CC(C)(C)CNC2=O | 13 nM | 113 nM | 18 nM | 
3 | CC1(C)CNC(=O)c2sc(Nc3ccc(I)cc3Cl)c(C(=O)NCC[C@@H](O)CO)c2C1 | 717 nM | 12100 nM | 200 nM | 
4 | CC1(C)CNC(=O)c2sc(Nc3ccc(I)cc3F)c(C(=O)N[C@@H]3CCNC3)c2C1 | 9 nM | 54 nM | 8 nM | 
5 | CC(C)(N)CNC(=O)c1c(Nc2ccc(I)cc2F)sc2c1CC(C)(C)CNC2=O | 6 nM | 79 nM | 14 nM | solubility ([3]; aqueous, read-out: solubility): 210 µM (≈ 114 µg/mL); hepatocyte CLint [4]: 2.6 µL/min/1e6 cells; Cmax [5]: 323 ng/mL; AUC(0-t) [6]: 1240 ng·h/mL; inhibition (Mus musculus [7]): Active; inhibition (Mus musculus [8]): Active; inhibition in vivo at 50 mg/kg (Mus musculus [9]): 35%; inhibition (Mus musculus [10]): inactive
6 | CC1(C)CNC(=O)c2sc(Nc3ccc(I)cc3F)c(C(=O)NC[C@H]3CCCN3)c2C1 | 22 nM | 120 nM | 42 nM | 
7 | CC1(C)CNC(=O)c2sc(Nc3ccc(I)cc3Cl)c(C(=O)NOC[C@H](O)CO)c2C1 | 76 nM | 896 nM | 9 nM | 
8 | CNC(=O)c1c(Nc2ccc(I)cc2Cl)sc2c1CC(C)(C)CNC2=O | 224 nM | 1630 nM | 226 nM | 
9 | CC1(C)CNC(=O)c2sc(Nc3ccc(I)cc3F)c(C(=O)O)c2C1 | 978 nM |  | 14 nM | 
10 | CC1(C)CNC(=O)c2sc(Nc3ccc(I)cc3F)c(C(=O)NOC[C@H](O)CO)c2C1 | 51 nM | 1580 nM | 6 nM | 
11 | CCOC(=O)c1c(Nc2ccc(I)cc2Cl)sc2c1CC(C)(C)CNC2=O |  |  | 2617 nM | 
12 | CC1(C)CNC(=O)c2sc(Nc3ccc(I)cc3F)c(C(=O)N[C@@H]3CCCNC3)c2C1 | 5 nM | 91 nM | 22 nM | 
13 | CC1(C)CNC(=O)c2sc(Nc3ccc(I)cc3Cl)c(C(=O)N3CCNCC3)c2C1 | 45 nM | 1040 nM | 456 nM | 
14 | CC1(C)CNC(=O)c2sc(Nc3ccc(I)cc3F)c(C(=O)NCCCO)c2C1 | 140 nM | 6210 nM | 309 nM | 
15 | CC1(C)CNC(=O)c2sc(Nc3ccc(I)cc3F)c(C(N)=O)c2C1 |  | 158 nM | 9 nM | 
16 | CC1(C)CNC(=O)c2sc(Nc3ccc(I)cc3F)c(C(=O)NOCCO)c2C1 | 18 nM | 340 nM | 7 nM | 
17 | CCOC(=O)c1c(Nc2ccc(I)cc2F)sc2c1CC(C)(C)CNC2=O |  |  | 305 nM | 
18 | CC1(C)CNC(=O)c2sc(Nc3ccc(I)cc3Cl)c(C(=O)NC[C@@H](O)CO)c2C1 | 43 nM | 710 nM | 28 nM | 
19 | CC1(C)CNC(=O)c2sc(Nc3ccc(I)cc3Cl)c(C(N)=O)c2C1 | 92 nM | 596 nM | 13 nM | solubility ([3]; buffer): Insoluble

— ChEMBL document CHEMBL1933045, “Fused thiophene derivatives as MEK inhibitors” (Bioorg Med Chem Lett, 2012)
